Measured values published in ChEMBL document CHEMBL4346670, “Discovery of Novel Janus Kinase (JAK) and Histone Deacetylase (HDAC) Dual Inhibitors for the Treatment of Hematological Malignancies” (J Med Chem, 2019).
Activity calls are given as the source filed them. The rule behind the calls is not given here.

Legend:
HEL = assay: Antiproliferative activity against HEL cells harboring JAK2 V617F mutant assessed as reduction in cell viability after 48 hrs by MTT assay; type: functional, cell-based; conditions: Homo sapiens
[1] = target: T1, Tyrosine-protein kinase JAK3 (Homo sapiens, UniProt P52333); assay: Inhibition of recombinant human JAK3 using Ulight-CAGAGAIETDKEYYTVKD as substrate measured after 60 mins by LANCE assay
T1 sequence (P52333 whole entry): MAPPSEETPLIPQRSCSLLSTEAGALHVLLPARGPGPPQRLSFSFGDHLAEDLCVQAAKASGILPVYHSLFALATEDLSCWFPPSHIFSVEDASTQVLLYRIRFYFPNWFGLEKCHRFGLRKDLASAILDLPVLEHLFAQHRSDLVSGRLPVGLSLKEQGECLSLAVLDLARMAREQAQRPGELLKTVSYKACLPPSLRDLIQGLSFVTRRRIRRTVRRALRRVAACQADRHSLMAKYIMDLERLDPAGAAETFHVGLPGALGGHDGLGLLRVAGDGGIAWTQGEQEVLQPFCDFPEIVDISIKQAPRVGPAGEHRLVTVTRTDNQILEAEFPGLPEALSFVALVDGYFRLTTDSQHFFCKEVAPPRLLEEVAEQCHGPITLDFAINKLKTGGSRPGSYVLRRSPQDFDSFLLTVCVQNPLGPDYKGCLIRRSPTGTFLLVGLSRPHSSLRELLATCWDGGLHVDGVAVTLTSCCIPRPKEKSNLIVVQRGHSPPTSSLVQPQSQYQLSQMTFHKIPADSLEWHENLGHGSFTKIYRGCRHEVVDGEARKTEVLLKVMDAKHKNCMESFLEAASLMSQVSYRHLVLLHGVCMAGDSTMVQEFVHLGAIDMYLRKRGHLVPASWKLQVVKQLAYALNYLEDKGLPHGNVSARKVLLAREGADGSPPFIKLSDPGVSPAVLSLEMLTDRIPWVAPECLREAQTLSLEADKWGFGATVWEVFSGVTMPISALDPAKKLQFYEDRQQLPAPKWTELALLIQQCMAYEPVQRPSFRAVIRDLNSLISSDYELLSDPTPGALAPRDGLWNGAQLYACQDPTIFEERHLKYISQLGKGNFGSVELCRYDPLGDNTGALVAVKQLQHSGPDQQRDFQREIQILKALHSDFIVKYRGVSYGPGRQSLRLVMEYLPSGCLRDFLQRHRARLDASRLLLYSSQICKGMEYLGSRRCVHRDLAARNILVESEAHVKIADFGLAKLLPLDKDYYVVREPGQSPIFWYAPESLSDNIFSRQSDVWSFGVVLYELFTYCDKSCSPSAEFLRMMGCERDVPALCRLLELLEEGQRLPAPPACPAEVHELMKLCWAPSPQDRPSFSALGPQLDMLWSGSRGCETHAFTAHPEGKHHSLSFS

[2] = target: Tyrosine-protein kinase JAK1 (Homo sapiens, UniProt P23458); assay: Inhibition of recombinant human JAK1 using Ulight-CAGAGAIETDKEYYTVKD as substrate measured after 60 mins by LANCE assay
Sequence of Tyrosine-protein kinase JAK1 (P23458 whole entry): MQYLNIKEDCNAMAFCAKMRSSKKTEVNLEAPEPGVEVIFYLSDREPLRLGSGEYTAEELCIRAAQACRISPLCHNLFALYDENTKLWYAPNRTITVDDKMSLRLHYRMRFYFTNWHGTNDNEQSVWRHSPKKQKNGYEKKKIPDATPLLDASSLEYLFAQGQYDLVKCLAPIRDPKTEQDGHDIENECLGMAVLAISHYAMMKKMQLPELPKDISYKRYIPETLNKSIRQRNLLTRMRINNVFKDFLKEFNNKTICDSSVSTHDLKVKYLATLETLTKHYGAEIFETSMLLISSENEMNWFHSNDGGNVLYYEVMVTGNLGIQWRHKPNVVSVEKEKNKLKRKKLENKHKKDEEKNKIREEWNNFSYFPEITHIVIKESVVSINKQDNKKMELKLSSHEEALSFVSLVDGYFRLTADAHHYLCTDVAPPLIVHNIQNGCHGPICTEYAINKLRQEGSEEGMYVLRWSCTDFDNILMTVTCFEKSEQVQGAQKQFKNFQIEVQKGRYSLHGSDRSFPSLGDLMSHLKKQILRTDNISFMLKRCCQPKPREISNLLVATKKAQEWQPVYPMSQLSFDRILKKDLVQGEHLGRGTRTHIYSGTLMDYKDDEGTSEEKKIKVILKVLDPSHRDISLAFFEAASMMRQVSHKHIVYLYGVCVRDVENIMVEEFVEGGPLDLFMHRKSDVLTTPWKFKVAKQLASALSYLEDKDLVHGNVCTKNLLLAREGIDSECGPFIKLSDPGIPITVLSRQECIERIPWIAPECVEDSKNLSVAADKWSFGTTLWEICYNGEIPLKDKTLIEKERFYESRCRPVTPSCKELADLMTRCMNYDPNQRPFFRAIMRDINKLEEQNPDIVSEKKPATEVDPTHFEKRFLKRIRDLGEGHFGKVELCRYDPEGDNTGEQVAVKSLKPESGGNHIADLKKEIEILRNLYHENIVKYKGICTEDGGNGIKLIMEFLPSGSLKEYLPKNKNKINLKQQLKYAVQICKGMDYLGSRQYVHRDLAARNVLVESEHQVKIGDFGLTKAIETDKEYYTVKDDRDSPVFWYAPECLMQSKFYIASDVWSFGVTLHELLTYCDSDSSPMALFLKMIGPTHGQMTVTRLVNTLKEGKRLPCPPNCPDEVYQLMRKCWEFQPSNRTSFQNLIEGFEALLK
Summary of the method: (§1)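 Human recombinant JAK enzyme assays run by a contract lab. IC50 was taken from a non-linear curve fit, with all parameters allowed to float. Assays were run in replicate (n>2) and reported as mean ± SD.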

Jurkat = assay: Antiproliferative activity against human Jurkat cells assessed as reduction in cell viability after 48 hrs by MTT assay; type: functional, cell-based
Histone deacetylase = assay: Inhibition of HDAC in human HeLa nuclear extract using Boc-Lys(acetyl)-AMC as substrate preincubated for 5 mins followed by substrate addition and measured after 30 mins by fluorescence assay; type: cell-based
MOLT-4 = assay: Antiproliferative activity against human MOLT4 cells assessed as reduction in cell viability after 48 hrs by MTT assay; type: functional, cell-based; conditions: MOLT-4, 48 h
Summary of the method: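 Cells kept in RPMI1640 with 10% FBS at 37 °C, 5% CO2. Seeded and grown for 12 h, then exposed to a range of compound concentrations for 48 h. 0.5% MTT added for 4 h, formazan dissolved in DMSO, absorbance read at 570 nm.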

[3] = target: Non-receptor tyrosine-protein kinase TYK2 (Homo sapiens, UniProt P29597); assay: Inhibition of recombinant human TYK2 using Ulight-CAGAGAIETDKEYYTVKD as substrate measured after 60 mins by LANCE assay; summary of the method: as §1
Sequence of Non-receptor tyrosine-protein kinase TYK2 (P29597 whole entry): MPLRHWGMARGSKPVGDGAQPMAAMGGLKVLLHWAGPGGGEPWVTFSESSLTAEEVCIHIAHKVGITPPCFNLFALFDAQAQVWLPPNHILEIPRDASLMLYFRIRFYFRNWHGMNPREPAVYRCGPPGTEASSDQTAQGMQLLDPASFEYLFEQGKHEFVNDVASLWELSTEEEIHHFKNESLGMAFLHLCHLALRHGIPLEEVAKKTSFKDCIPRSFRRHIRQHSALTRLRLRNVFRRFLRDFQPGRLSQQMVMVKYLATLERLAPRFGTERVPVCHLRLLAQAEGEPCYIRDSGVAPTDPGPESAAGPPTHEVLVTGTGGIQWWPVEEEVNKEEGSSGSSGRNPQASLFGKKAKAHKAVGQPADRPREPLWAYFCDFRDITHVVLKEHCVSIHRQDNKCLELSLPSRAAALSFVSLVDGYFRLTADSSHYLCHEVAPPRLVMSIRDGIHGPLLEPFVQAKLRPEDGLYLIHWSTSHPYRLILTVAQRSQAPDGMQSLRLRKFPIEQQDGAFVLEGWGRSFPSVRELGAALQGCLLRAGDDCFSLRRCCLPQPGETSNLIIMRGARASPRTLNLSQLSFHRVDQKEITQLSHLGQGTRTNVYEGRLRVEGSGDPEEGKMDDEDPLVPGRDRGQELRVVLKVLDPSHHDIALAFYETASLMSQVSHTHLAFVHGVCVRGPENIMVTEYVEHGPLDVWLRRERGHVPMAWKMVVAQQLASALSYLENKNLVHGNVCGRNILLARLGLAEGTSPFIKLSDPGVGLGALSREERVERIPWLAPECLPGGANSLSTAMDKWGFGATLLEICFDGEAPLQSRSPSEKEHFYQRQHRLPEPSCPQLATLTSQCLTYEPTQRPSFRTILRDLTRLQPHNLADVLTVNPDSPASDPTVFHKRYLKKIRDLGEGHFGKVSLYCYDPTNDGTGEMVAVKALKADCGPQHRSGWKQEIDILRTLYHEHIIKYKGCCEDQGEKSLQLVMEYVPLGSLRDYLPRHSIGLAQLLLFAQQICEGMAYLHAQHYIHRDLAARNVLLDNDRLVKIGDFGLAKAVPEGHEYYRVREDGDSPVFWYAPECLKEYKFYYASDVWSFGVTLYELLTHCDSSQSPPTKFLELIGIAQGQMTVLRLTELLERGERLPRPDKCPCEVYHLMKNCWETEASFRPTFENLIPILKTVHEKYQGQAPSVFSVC

[4] = target: T2, Histone deacetylase (Homo sapiens) (UniProt Q13547+O15379+Q9UBN7+Q92769+Q9UQL6+Q8WUI4+Q9BY41+Q96DB2+P56524+Q9UKV0+Q969S8); assay: Potency index, ratio of SAHA IC50 to test compound IC50 for inhibition of HDAC in human HeLa cell nuclear extract; type: cell-based
Summary of the method: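 HeLa cell nuclear extract was incubated with serial concentrations of compound for 5 min at 37 °C. Boc-Lys(acetyl)-AMC substrate was added for 30 min at 37 °C, then developer containing trypsin and TSA for 20 min. Fluorescence was read at ex 390/em 460 nm against control wells.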

K562 = assay: Antiproliferative activity against human K562 cells assessed as reduction in cell viability after 48 hrs by MTT assay; type: functional, cell-based; conditions: K562, 48 h
[5] = target: Tyrosine-protein kinase JAK2 (Homo sapiens, UniProt O60674); assay: Inhibition of recombinant human JAK2 using Ulight-CAGAGAIETDKEYYTVKD as substrate measured after 60 mins by LANCE assay
Sequence of Tyrosine-protein kinase JAK2 (O60674 whole entry): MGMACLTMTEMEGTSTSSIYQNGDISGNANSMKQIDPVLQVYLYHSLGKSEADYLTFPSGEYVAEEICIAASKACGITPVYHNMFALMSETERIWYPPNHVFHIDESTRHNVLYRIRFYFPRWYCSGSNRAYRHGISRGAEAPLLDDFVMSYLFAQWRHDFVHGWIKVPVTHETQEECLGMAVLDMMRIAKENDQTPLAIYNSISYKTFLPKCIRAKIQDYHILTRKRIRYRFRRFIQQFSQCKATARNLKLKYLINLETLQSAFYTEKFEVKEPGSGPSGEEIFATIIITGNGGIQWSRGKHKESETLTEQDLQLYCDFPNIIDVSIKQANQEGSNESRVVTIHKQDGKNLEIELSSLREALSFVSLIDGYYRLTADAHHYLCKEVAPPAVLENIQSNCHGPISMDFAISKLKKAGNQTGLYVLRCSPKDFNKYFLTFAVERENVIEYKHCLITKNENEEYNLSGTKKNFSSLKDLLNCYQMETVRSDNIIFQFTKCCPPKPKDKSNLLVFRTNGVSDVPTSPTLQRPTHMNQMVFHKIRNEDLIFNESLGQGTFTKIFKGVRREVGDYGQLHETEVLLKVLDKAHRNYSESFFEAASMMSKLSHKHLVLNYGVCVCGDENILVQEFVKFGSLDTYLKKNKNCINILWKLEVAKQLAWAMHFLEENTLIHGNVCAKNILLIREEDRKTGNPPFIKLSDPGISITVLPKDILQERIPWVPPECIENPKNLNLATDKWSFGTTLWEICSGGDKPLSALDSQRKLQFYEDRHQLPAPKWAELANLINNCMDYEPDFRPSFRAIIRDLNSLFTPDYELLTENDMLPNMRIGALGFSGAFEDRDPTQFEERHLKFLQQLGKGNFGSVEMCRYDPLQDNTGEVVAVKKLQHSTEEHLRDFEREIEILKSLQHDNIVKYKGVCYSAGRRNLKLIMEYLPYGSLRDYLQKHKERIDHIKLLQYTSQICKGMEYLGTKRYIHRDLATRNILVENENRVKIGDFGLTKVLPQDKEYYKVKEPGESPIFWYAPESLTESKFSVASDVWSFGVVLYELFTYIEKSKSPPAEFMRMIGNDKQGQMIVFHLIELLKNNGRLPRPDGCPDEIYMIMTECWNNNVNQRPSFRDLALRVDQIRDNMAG

[6] = target: T3, Protein deacetylase HDAC6 (Homo sapiens, UniProt Q9UBN7); assay: Inhibition of HDAC6 (unknown origin) using Boc-Lys(acetyl)-AMC as substrate preincubated for 5 mins followed by substrate addition and measured after 30 mins by fluorescence assay
T3 sequence (Q9UBN7 whole entry): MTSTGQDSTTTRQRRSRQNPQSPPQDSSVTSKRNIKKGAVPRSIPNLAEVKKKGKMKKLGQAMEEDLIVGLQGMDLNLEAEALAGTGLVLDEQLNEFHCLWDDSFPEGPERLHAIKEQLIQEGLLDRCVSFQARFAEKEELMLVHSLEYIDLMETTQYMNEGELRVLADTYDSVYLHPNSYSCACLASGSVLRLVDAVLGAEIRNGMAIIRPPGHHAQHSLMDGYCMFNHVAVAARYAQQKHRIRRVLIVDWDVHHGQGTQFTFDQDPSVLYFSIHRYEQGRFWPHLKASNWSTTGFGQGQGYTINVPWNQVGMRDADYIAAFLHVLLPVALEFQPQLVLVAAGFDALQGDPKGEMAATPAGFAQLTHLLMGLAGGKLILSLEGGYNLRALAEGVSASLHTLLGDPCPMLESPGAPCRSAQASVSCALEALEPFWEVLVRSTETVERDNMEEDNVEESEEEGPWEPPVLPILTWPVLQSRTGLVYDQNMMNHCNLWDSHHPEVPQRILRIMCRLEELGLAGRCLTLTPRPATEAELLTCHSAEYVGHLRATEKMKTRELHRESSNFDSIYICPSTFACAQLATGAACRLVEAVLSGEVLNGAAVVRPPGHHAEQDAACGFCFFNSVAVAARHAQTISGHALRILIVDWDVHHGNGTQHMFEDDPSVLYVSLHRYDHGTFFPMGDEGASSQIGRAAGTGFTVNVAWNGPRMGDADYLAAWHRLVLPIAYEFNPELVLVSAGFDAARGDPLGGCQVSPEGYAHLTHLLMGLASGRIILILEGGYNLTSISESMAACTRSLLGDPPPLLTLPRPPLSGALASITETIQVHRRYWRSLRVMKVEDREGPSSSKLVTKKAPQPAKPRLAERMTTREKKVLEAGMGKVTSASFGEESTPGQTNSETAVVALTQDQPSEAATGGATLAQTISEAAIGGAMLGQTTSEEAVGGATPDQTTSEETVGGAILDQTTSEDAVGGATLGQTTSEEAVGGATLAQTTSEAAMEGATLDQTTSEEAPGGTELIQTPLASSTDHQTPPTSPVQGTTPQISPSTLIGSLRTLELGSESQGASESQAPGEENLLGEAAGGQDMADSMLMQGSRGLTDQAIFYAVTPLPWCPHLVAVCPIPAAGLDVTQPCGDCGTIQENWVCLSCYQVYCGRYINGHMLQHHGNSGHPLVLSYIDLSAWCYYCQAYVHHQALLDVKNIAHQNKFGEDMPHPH

Histone deacetylase 8 = target: T4, Histone deacetylase 8 (Homo sapiens, UniProt Q9BY41); assay: Inhibition of HDAC8 (unknown origin) using Boc-Lys(trifluoroacetyl)-AMC as substrate preincubated for 5 mins followed by substrate addition and measured after 30 mins by fluorescence assay
T4 sequence (Q9BY41 whole entry): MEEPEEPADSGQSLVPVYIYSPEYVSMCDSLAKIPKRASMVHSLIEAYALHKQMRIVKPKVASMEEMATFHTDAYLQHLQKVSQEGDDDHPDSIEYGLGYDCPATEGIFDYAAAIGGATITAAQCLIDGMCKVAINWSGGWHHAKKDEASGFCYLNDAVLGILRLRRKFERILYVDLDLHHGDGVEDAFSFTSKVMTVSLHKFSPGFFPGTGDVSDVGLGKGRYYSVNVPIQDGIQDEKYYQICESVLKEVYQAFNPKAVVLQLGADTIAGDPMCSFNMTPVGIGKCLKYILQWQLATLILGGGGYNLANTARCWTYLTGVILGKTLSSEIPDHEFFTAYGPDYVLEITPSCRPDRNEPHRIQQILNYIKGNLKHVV

Histone deacetylase 2 [7] = target: T5, Histone deacetylase 2 (Homo sapiens, UniProt Q92769); assay: Inhibition of HDAC2 (unknown origin) using Boc-Lys(acetyl)-AMC as substrate preincubated for 5 mins followed by substrate addition and measured after 30 mins by fluorescence assay
T5 sequence (Q92769 whole entry): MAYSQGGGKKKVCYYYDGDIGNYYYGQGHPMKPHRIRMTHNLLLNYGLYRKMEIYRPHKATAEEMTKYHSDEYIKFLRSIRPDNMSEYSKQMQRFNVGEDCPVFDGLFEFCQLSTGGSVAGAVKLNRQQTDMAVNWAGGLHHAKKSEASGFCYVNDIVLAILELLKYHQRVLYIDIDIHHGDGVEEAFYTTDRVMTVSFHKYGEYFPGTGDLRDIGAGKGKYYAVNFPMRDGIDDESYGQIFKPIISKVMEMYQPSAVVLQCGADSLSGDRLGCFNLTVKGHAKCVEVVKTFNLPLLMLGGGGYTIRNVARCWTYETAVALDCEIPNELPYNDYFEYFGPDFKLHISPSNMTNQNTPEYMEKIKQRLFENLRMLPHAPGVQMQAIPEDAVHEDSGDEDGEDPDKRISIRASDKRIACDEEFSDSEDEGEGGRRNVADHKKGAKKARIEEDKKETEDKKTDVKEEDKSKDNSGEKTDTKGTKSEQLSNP

Histone deacetylase 2 [8] = target: T5, Histone deacetylase 2; conditions: A549, at 80 to 400 nM
[9] = target: T2, Histone deacetylase (Homo sapiens); assay: Inhibition of HDAC in human HeLa nuclear extract at 10 uM using Boc-Lys(acetyl)-AMC as substrate preincubated for 5 mins followed by substrate addition and measured after 30 mins by fluorescence assay; type: cell-free
Summary of the method: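 HeLa nuclear extract mixed with compound and held at 37 °C for 5 min. Boc-Lys(acetyl)-AMC added and incubated 30 min at 37 °C. Quenched with developer containing trypsin and trichostatin A, then 20 min at 37 °C. Fluorescence read at ex 390/em 460 nm; inhibition calculated relative to control wells.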

| SMILES | IC50 [1] [nM] | IC50 [2] [nM] | IC50 (Jurkat) [nM] | IC50 (Histone deacetylase) [nM] | IC50 (MOLT-4) [nM] | IC50 [3] [nM] | Ratio IC50 [4] | IC50 (K562) [nM] | IC50 [5] [nM] | IC50 [6] [nM] | IC50 (Histone deacetylase 8) [nM] | IC50 (Histone deacetylase 2 [7]) [nM] | inhibition (Histone deacetylase 2 [8]) | inhibition [9] | IC50 (HEL) [nM] |
| --- | --- | --- | --- | --- | --- | --- | --- | --- | --- | --- | --- | --- | --- | --- | --- |
| CNc1nc(Nc2cnn(CCCCCCC(=O)NO)c2)ncc1Cl | – | – | 70 | 15 | 110 | – | – | 590 | 36 | 29 | 4070 | 190 | Active | – | 100 |
| Clc1cccc(Nc2nc(Nc3cn[nH]c3)ncc2Cl)c1 | – | – | – | – | – | – | – | – | – | – | – | – | – | inactive | – |

Second part, led by results:

| IC50 [1] [nM] | IC50 [2] [nM] | IC50 (Jurkat) [nM] | IC50 (Histone deacetylase) [nM] | IC50 (MOLT-4) [nM] | IC50 [3] [nM] | Ratio IC50 [4] | IC50 (K562) [nM] | IC50 [5] [nM] | IC50 [6] [nM] | IC50 (Histone deacetylase 8) [nM] | IC50 (Histone deacetylase 2 [7]) [nM] | inhibition (Histone deacetylase 2 [8]) | inhibition [9] | SMILES | IC50 (HEL) [nM] |
| --- | --- | --- | --- | --- | --- | --- | --- | --- | --- | --- | --- | --- | --- | --- | --- |
| 7.6 | 10 | 100 | 2 | 120 | 94 | > 50 | 320 | 14 | – | – | – | – | – | O=C(CCCCCCn1cc(Nc2ncc(Cl)c(Nc3ccc(Cl)cc3)n2)cn1)NO | 120 |
| – | – | 120 | 3 | 220 | – | > 50 | 500 | 15 | – | – | – | – | – | O=C(CCCCCCn1cc(Nc2ncc(Cl)c(Nc3ccc(F)cc3)n2)cn1)NO | 210 |
| – | – | 130 | 3 | 170 | – | > 50 | 620 | 10 | – | – | – | – | – | COc1ccc(Nc2nc(Nc3cnn(CCCCCCC(=O)NO)c3)ncc2Cl)cc1 | 210 |
